The text below walks through data of ChEMBL document CHEMBL1155297, “Synthesis, antimicrobial and antioxidant activities of substituted pyrazoles, isoxazoles, pyrimidine and thioxopyrimidine derivatives” (2009).

Common to all, as to type: functional
Assay [1] concerns Bacillus subtilis. Put plainly: Antibacterial activity against Bacillus subtilis NCIM 2063 at 100 ug/disk after 24 hrs by agar disk diffusion method. The conditions noted are these: NCIM 2063, 24 h, read-out: IZ. Summed up: (§1)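 Agar disc diffusion on nutrient agar plates pre-inoculated with each bacterium. Sterile 6 mm filter-paper discs were moistened with compound in DMSO at the stated per-disc amount. Plates were incubated at 37 °C, and the growth-inhibition zone diameter was read after 24 h. Each determination was run in triplicate, and the mean of three independent readings is reported.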

Assay [2] deals with Radical scavenging activity. Put plainly: Antioxidant activity assessed as DPPH free radical scavenging activity at 100 uM after 20 mins. The method in brief:
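DPPH scavenging: compound solutions were added to DPPH in dioxane/ethanol and kept at ambient temperature for 20 min. Absorbance was read at 517 nm. The test–control difference was expressed as percent DPPH radical scavenging.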

In assay [3] the test system is Bacillus subtilis. Put plainly: Antibacterial activity against Bacillus subtilis NCIM 2063 at 200 ug/disk after 24 hrs by agar disk diffusion method. Conditions: NCIM 2063, 24 h, read-out: IZ. Summed up: as §1
Assay [4] concerns Staphylococcus aureus. Put plainly: Antibacterial activity against Staphylococcus aureus NCIM 5021 at 200 ug/disk after 24 hrs by agar disk diffusion method. The conditions noted are these: NCIM 5021, 24 h, read-out: IZ. Summed up: as §1
The test system of assay [5] is Curvularia lunata. Put plainly: Antifungal activity against Curvularia lunata NCIM 716 at 200 ug/disk after 48 hrs by agar disk diffusion method. The conditions noted are these: NCIM 716, 48 h, read-out: IZ. The method in brief:
(§2)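 Fungal disc diffusion on nutrient agar plates pre-inoculated with each fungus. 6 mm sterile paper discs carried the compound in DMSO at the stated amount per disc. Plates were held at 37 °C, and inhibition-zone diameter was measured after 48 h. Values are the mean of three independent triplicate readings.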
A general note: Agar diffusion results depend on both activity and mobility in agar.

For assay [6], the system named is Curvularia lunata. Put plainly: Antifungal activity against Curvularia lunata NCIM 716 at 100 ug/disk after 48 hrs by agar disk diffusion method. The conditions noted are these: NCIM 716, 48 h, read-out: IZ. Summed up: as §2
Assay [7] relates to Staphylococcus aureus. Put plainly: Antibacterial activity against Staphylococcus aureus NCIM 5021 at 100 ug/disk after 24 hrs by agar disk diffusion method. The conditions noted are these: NCIM 5021, 24 h, read-out: IZ. The method in brief:
as §1

The subject of assay [8] is Proteus vulgaris. Put plainly: Antibacterial activity against Proteus vulgaris NCIM 2027 at 200 ug/disk after 24 hrs by agar disk diffusion method. Conditions: NCIM 2027, 24 h, read-out: IZ. Summed up: as §1
Assay [9] relates to Klebsiella pneumoniae. Put plainly: Antibacterial activity against Klebsiella pneumoniae NCIM 2957 at 100 ug/disk after 24 hrs by agar disk diffusion method. Conditions: NCIM 2957, 24 h, read-out: IZ. Summed up: as §1
The test system of assay [10] is Fusarium solani. Put plainly: Antifungal activity against Fusarium solani NCIM 1330 at 100 ug/disk after 48 hrs by agar disk diffusion method. Conditions: NCIM 1330, 48 h, read-out: IZ. The method in brief:
as §2

Assay [11] relates to Aspergillus niger. Put plainly: Antifungal activity against Aspergillus niger NCIM 596 at 100 ug/disk after 48 hrs by agar disk diffusion method. Conditions: NCIM 596, 48 h, read-out: IZ. The method in brief:
as §2

Assay [12] concerns Proteus vulgaris. Put plainly: Antibacterial activity against Proteus vulgaris NCIM 2027 at 100 ug/disk after 24 hrs by agar disk diffusion method. Conditions: NCIM 2027, 24 h, read-out: IZ. The method in brief:
as §1

In assay [13] the test system is Aspergillus niger. Put plainly: Antifungal activity against Aspergillus niger NCIM 596 at 200 ug/disk after 48 hrs by agar disk diffusion method. Conditions: NCIM 596, 48 h, read-out: IZ. The method in brief: as §2
Assay [14] relates to Klebsiella pneumoniae. Put plainly: Antibacterial activity against Klebsiella pneumoniae NCIM 2957 at 200 ug/disk after 24 hrs by agar disk diffusion method. Conditions: NCIM 2957, 24 h, read-out: IZ. The method in brief:
as §1

Assay [15] is described as follows: Antioxidant activity assessed as nitric oxide production at 100 uM after 120 mins by Griess reagent method. The method in brief: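 Nitric oxide assay with Griess read-out. At intervals, 0.5 ml of incubation solution was mixed with 0.5 ml Griess reagent (1% sulfanilamide, 0.1% N-naphthylethylenediamine dihydrochloride, 2% o-phosphoric acid in water). The control received an equal amount of solvent and was handled identically.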
For orientation: Griess reagent forms a coloured azo dye with nitrite.

In assay [16] the test system is Fusarium solani. Put plainly: Antifungal activity against Fusarium solani NCIM 1330 at 200 ug/disk after 48 hrs by agar disk diffusion method. Conditions: NCIM 1330, 48 h, read-out: IZ. Summed up:
as §2

As usually defined, the inhibition is the share of the control response that was lost under treatment. With `NC1=NC(=S)N=C(N)C1C(CC(=O)c1ccc(Cl)cc1)C(=O)c1ccc(Cl)cc1` (stereo not drawn), the zone of inhibition at 100 µg/disc amounted to 23 mm in assay [1]; 17 mm in assay [6]; 25 mm in assay [7]; 19 mm in [9]; 19 mm in assay [10]; 15 mm in assay [11]. Besides, the zone of inhibition at 100 µg/disc in [12] was 20 mm. Also, the values for the inhibition in assay [2] and in assay [15] were 41.6% and 43.4%, respectively. In addition, the zone of inhibition at 200 µg/disc in [3] is 25 mm; in assay [4], 26 mm; in [5] it was 21 mm; in [8], 22 mm; in assay [13] it was 20 mm; in assay [14], 22 mm. Further, the zone of inhibition at 200 µg/disc in assay [16] stood at 22 mm.

Consider `NC1=NC(=S)N=C(N)C1C(CS(=O)(=O)c1ccc(Cl)cc1)S(=O)(=O)c1ccc(Cl)cc1` (stereo not drawn), for which the zone of inhibition at 100 µg/disc stood at 23 mm in [1]; 25 mm in assay [6]; 25 mm in [7]; 20 mm in assay [9]; 22 mm in [10]; 20 mm in [11]. Besides, the zone of inhibition at 100 µg/disc in assay [12] was determined as 21 mm. In addition, the inhibition is 47.9% in [2] and 48.5% in [15]. For the same compound, the zone of inhibition at 200 µg/disc in assay [3] was 25 mm; in assay [4], 27 mm; in assay [5], 28 mm; in assay [8] it was 23 mm; in assay [13], 23 mm; in assay [14], 22 mm. Moreover, in assay [16], the zone of inhibition at 200 µg/disc came out at 25 mm.

For `N=C1ON=C(N)C1C(CS(=O)(=O)c1ccccc1)S(=O)(=O)c1ccccc1` (stereo not drawn), the zone of inhibition at 100 µg/disc is 30 mm in [1]; 29 mm in assay [6]; 29 mm in [7]; 26 mm in assay [9]; 31 mm in assay [10]; 28 mm in assay [11]. The zone of inhibition at 100 µg/disc in [12] worked out at 26 mm. For the same compound, the inhibition in [2] is 85.8%; in assay [15] it was 84.9%. In addition, the zone of inhibition at 200 µg/disc in [3] worked out at 32 mm; in assay [4], 31 mm; in [5], 32 mm; in assay [8], 28 mm; in assay [13], 31 mm; in [14] it was 29 mm. Moreover, in assay [16], the zone of inhibition at 200 µg/disc turned out to be 34 mm.

`NC1=NC(=S)N=C(N)C1C(CS(=O)(=O)c1ccccc1)S(=O)(=O)c1ccccc1` (stereo not drawn): the zone of inhibition at 100 µg/disc in assay [1] was 23 mm; in [6], 19 mm; in assay [7], 22 mm; in assay [9] it was 21 mm; in [10], 18 mm; in assay [11], 16 mm. The zone of inhibition at 100 µg/disc in [12] worked out at 19 mm. The inhibition in assay [2] amounted to 46.9%; in [15], 45.8%. The zone of inhibition at 200 µg/disc is 26 mm in assay [3]; 25 mm in assay [4]; 22 mm in [5]; 21 mm in [8]; 19 mm in assay [13]; 23 mm in [14]. Moreover, the zone of inhibition at 200 µg/disc in assay [16] came out at 20 mm.

Take `Cc1ccc(C(=O)CC(C(=O)c2ccc(C)cc2)C2C(N)=NC(=S)N=C2N)cc1` (stereo not drawn): the zone of inhibition at 100 µg/disc came out at 21 mm in [1]; 15 mm in assay [6]; 20 mm in assay [7]; 18 mm in assay [9]; 15 mm in [10]; 14 mm in assay [11]. Further, in assay [12], the zone of inhibition at 100 µg/disc was determined as 16 mm. Besides, the results for the inhibition in assay [2] and in assay [15] were 32.3% and 29.4%, respectively. For the same compound, the zone of inhibition at 200 µg/disc in assay [3] was 24 mm; in [4] it was 21 mm; in assay [5], 18 mm; in [8], 18 mm; in assay [13], 16 mm; in [14] it was 20 mm. In addition, the zone of inhibition at 200 µg/disc in assay [16] stood at 19 mm.

On to `NC1=NC(=O)N=C(N)C1C(CS(=O)(=O)c1ccc(Cl)cc1)S(=O)(=O)c1ccc(Cl)cc1` (stereo not drawn), for which the zone of inhibition at 100 µg/disc in [1] was determined as 23 mm; in assay [6] it was 19 mm; in [7] it was 22 mm; in [9], 18 mm; in assay [10] it was 17 mm; in [11], 16 mm. In addition, in [12], the zone of inhibition at 100 µg/disc was 17 mm. Also, the figures for the inhibition in assay [2] and in assay [15] were 35.8% and 35.9%, respectively. The zone of inhibition at 200 µg/disc in [3] was 25 mm; in assay [4], 24 mm; in assay [5] it was 23 mm; in assay [8], 19 mm; in [13] it was 19 mm; in assay [14], 20 mm. Besides, the zone of inhibition at 200 µg/disc in [16] was 20 mm.

With `Cc1ccc(C(=O)CC(C(=O)c2ccc(C)cc2)C2C(=N)N(C)C(=O)N(C)C2=N)cc1` (stereo not drawn), the zone of inhibition at 100 µg/disc worked out at 9 mm in assay [1]; 14 mm in [6]; 10 mm in [7]; 7 mm in [9]; 12 mm in assay [10]; 10 mm in assay [11]. The zone of inhibition at 100 µg/disc in assay [12] came out at 7 mm. Besides, the inhibition in assay [2] worked out at 21.7%; in [15] it was 20.3%. Besides, the zone of inhibition at 200 µg/disc in assay [3] stood at 10 mm; in assay [4], 12 mm; in assay [5], 16 mm; in [8] it was 9 mm; in [13], 12 mm; in assay [14], 8 mm. Moreover, the zone of inhibition at 200 µg/disc in assay [16] was found to be 15 mm.

With `Cc1ccc(S(=O)(=O)CC(C2C(=N)ON=C2N)S(=O)(=O)c2ccc(C)cc2)cc1` (stereo not drawn), the zone of inhibition at 100 µg/disc in assay [1] was determined as 26 mm; in [6], 28 mm; in assay [7], 26 mm; in assay [9] it was 25 mm; in assay [10] it was 28 mm; in assay [11], 26 mm. Moreover, the zone of inhibition at 100 µg/disc in assay [12] came to 24 mm. Moreover, the inhibition in [2] is 80.8%; in assay [15], 81.5%. Also, the zone of inhibition at 200 µg/disc in assay [3] was determined as 29 mm; in [4] it was 27 mm; in [5] it was 30 mm; in assay [8] it was 25 mm; in [13], 29 mm; in [14], 27 mm. Besides, the zone of inhibition at 200 µg/disc in [16] came out at 31 mm.
